In the library only some 3.5% were active in any assay of this set; here they are far more common.
pPAFAH FP inh: inhibitors of human plasma PAF acetylhydrolase (pPAFAH). Q13093. recombinant pPAFAH, FP-rhodamine probe fluorescence polarization. inhibition, % at 3.39 µM. 330,000 tested, 1.5% active;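 active = inhibition above the mean inhibition across the screen plus 3 SD, cut at about 25% in these data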;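 note: inhibitors block binding of the rhodamine activity-based probe so polarization drops; 0% = enzyme with DMSO and 100% = wells lacking pPAFAH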
Target sequence (Q13093 whole entry, looked up): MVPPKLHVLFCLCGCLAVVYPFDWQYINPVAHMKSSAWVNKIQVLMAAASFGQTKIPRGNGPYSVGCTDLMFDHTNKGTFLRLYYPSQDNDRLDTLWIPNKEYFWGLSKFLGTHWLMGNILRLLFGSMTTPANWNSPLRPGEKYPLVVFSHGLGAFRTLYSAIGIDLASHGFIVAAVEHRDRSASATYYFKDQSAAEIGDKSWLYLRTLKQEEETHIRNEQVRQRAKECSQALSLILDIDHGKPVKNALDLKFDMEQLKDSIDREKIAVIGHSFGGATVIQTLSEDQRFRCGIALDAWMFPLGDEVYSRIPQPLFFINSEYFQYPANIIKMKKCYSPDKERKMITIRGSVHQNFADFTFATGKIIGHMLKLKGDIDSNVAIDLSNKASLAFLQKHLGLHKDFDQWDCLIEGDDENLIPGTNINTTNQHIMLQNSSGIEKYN
Apaf-1 inh: inhibitors of human Apaf-1 apoptosome; O14727; reconstituted apoptosome caspase-3 activity, DEVD-Rh110 fluorescence; inhibition, % at 20 µM; 330,000 tested, 0.71% active; AID 489030; active = inhibition of at least 40% at 20 µM;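 note: plate controls were DMSO wells for no effect and DEVD-CHO caspase inhibitor wells for full effect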
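Material: cell-free apoptosome with Apaf-1, procaspase-3 and caspase-9; Buffer or medium: Hepes pH 7.5 with detergent and BSA; Reagent: cytochrome c trigger plus (Z-DEVD)2-Rh110 caspase-3 substrate; Times: compound with Apaf-1, dATP, procaspase-3 30 min, then 50 min reaction, room temperature; Technique: Rh110 fluorescence intensity.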
PAFAH1B2 inh: PAFAH1B2 (human) inhibition | P68402 | 340,000 tested, 1.2% active | AID 492953 | inhibition, % at 3.39 µM | recombinant PAFAH1B2, FP-rhodamine activity probe, fluorescence polarization;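 active = inhibition above the mean of all tested compounds plus 3 SD, cut at about 24% in these data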;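 note: 0% = enzyme with DMSO and 100% = wells lacking PAFAH1B2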
PAFAH1B3 FP inh: PAFAH1B3 (human) inhibition. inhibition, % at 3.39 µM. 340,000 tested, 0.28% active. recombinant PAFAH1B3, FP-rhodamine probe, fluorescence polarization. Q15102;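 active = inhibition above the screen-wide average of all tested compounds plus 3 SD, cut at about 25% in these data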;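 note: 0% = enzyme with DMSO only and 100% = wells lacking PAFAH1B3 protein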
PREPL inhibitor: inhibitors of human prolyl oligopeptidase-like enzyme PREPL; Q4J6C6; recombinant PREPL, fluorescence polarization activity-based probe; inhibition, % at 5.96 µM; 320,000 tested, 0.68% active; AID 2751; in the data active = inhibition above about 43%;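 note: 0% = enzyme with DMSO and 100% = wells lacking enzyme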
PAFAH2 FP inh: PAFAH2 (human) inhibition. recombinant PAFAH2, FP-rhodamine activity probe, fluorescence polarization. inhibition, % at 3.39 µM. 340,000 tested, 0.99% active;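 active = inhibition above the mean over all tested compounds plus 3 SD, cut at about 30% in these data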;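 note: inhibitors block probe labeling of enzyme so polarization drops; 0% = enzyme with DMSO and 100% = wells lacking PAFAH2 protein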
An asterisk follows results filed as active; . = no result given.

SMILES	pPAFAH FP inh	Apaf-1 inh	PAFAH1B2 inh	PAFAH1B3 FP inh	PREPL inhibitor	PAFAH2 FP inh
COc1ccc(NC(=O)COC(=O)/C=C/c2ccccc2[N+](=O)[O-])cc1OC	30*	-3	6	6	21	17
O=C(Nc1cccc(S(=O)(=O)N2CCOCC2)c1)c1c2c(nc3ccccc13)CCC2	27*	-3	-1	2	-2	-4
O=C1CC(Nc2ccc(N3CCOCC3)cc2)C(=O)N1Cc1ccccc1 (centres undefined)	34*	16	2	3	25	25
COC(=O)c1ccc(S(=O)(=O)N2CCCN(Cc3cccc(Br)c3F)CC2)n1C	-2	9	4	-1	14	5
O=C(CCl)N(c1ccccc1)C1CCCCC1	0	6	33*	2	5	0
CN1CCN(S(=O)(=O)c2cccc(C(=O)Nc3cc(C(N)=O)cc(C(N)=O)c3)c2)CC1	3	10	25*	3	5	3
COc1ccc(N2CCN(C(=O)c3ccc(C(C)(C)C)cc3)CC2)cc1	7	16	-1	-1	9	-2
CC(/C=N/NC(=O)NC1CCCCC1)=C\c1ccccc1	29*	36	1	12	10	0
Cc1ccc(NC(=O)c2cc(-c3ccco3)nc3ccccc23)cc1S(=O)(=O)N1CCOCC1	27*	19	-6	0	-3	-8
O=C(COC(=O)c1cnc(Cl)c(Cl)c1)NCCC1=CCCCC1	0	-3	-3	8	5	5
CS(=O)Cc1cc(Sc2ccccc2)nc(-c2cccnc2)n1 (centres undefined)	-1	2	2	6	-4	3
COc1ccc2cc(N3CCCC3=O)ccc2c1	.	.	-1	0	.	4
COC(=O)CCC(=O)N1CCCC(CO)(Cc2ccccc2F)C1 (centres undefined)	-2	5	9	23	19	-4
NS(=O)(=O)c1cc(C(=O)O)cc(N2CCCC2)c1Oc1ccccc1	0	-5	29*	-2	8	-2
COc1ccc(C(=O)OCc2cc(C)ccc2C)cc1S(=O)(=O)N1CCCC1	2	6	2	0	14	10
O=C1Cc2ccccc2C(=O)N1OCc1ccc(Cl)cc1Cl	-3	68*	5	5	-1	14
O=C(C1=C[C@H](C2CCCCC2)C[C@H](OCCCCO)O1)N1CCN(Cc2ccccc2)CC1	6	7	4	-4	29	-5
N=c1n(CCN2CCCCC2)c2ccccc2n1CC(=O)c1ccc(Cl)c(Cl)c1	-8	26	.	.	43*	.
CCOC(=O)c1sc(N=NC2=C(O)CCCC2=O)c(C(=O)OCC)c1C	28*	26	-5	2	22	10
CCOC(=O)[C@H]1[C@H]2COc3ccc(OC)cc3[C@@H]2N2C(=O)CN(CCc3c[nH]c4ccccc34)C(=O)[C@@]12C	2	8	4	2	16	1
O=C(c1ccc(Cn2c(=S)[nH]c3ccc(N4CCOCC4)cc3c2=O)cc1)N1CCN(c2ccc(F)cc2)CC1	13	15	2	4	63*	-10
O=C(C[C@@H]1C/C=C/CC[C@@H](Cc2ccc(F)cc2)C(=O)O[C@@H](c2ccccc2)CNC1=O)NCCO	7	-2	18	-5	16	1
Cc1nc(-c2ccc3c(c2)CCC(=O)N3)cs1	-3	-3	6	4	6	4
O=C(O)c1ccccc1N/N=C/C1=C(N2CCOCC2)C(=C\c2ccccc2)/CC1	20	-9	7	6	8	22
COc1cccc(/C=N/N2CCN(c3ccc(Cl)cc3)CC2)c1OC	5	20	33*	5	16	0
SMILES	pPAFAH FP inh	Apaf-1 inh	PAFAH1B2 inh	PAFAH1B3 FP inh	PREPL inhibitor	PAFAH2 FP inh
C=CCN(CC(=O)NC1CCS(=O)(=O)C1)S(=O)(=O)c1ccccc1C(F)(F)F (centres undefined)	1	2	-2	6	6	-4
COCc1cc(CN2CCCC(C(=O)Nc3cccc(-n4cnnn4)c3)C2)ccc1OC (centres undefined)	-4	6	-2	3	-9	1
CC(=O)NC(CC(C)C)C(=O)O (centres undefined)	.	.	8	10	.	-2
CCN(C(=O)CN1C(=O)NC(c2ccccc2)(c2ccc(C)c(C)c2)C1=O)C1CCCCC1 (centres undefined)	8	23	26*	6	-5	-2
CCN(CC)CC(=O)NCC1(c2ccccc2)CCCC1	2	-6	26*	1	1	1
CN(C)S(=O)(=O)c1ccc(C(=O)NNC(=O)C23CC4CC(CC(C4)C2)C3)cc1	1	-2	12	6	9	1
Cc1cccc(N2CCN(C(=O)c3cc4n(n3)C(C(F)(F)F)CC(c3ccco3)N4)CC2)c1C (centres undefined)	34*	21	3	4	18	7
Cc1ccc(N=C2NC(=O)/C(=C/c3cccn3C)S2)c(C)c1	25*	12	11	7	40	12
O=C(O)CCn1cc(/C=C\C(=O)c2ccc(Cl)cc2)c(-c2cccc(Br)c2)n1	2	19	46*	6	6	6
CC(=O)NS(=O)(=O)c1ccc(NC(=O)CC23CC4CC(CC(Br)(C4)C2)C3)cc1	-1	4	25*	5	1	-5
O=C(N[C@@H](Cc1ccccc1)C(=O)N1CCN(S(=O)(=O)c2ccc(F)cc2)CC1)c1ccco1	.	1	24*	12	.	3
O=C(c1coc(=O)c(Br)c1)N1CCC(C(O)(c2ccccc2)c2ccccc2)CC1	5	-21	4	6	1	3
O=C(CCSc1ccc(Cl)cc1)c1ccco1	4	4	28*	-1	2	3
Cc1ccc(S(=O)(=O)N2CCC(C(=O)N[C@@H](Cc3ccccc3)C(=O)O)CC2)cc1	3	-1	22	4	-4	-1
O=C(N/N=C/c1cc(Br)c(O)c(Br)c1)c1cc2c(ccc3ccccc32)o1	.	30	49*	43*	.	29
Cc1cc(NC(=O)CCC(=O)N(c2ccccc2)C2(C(=O)NC3CCCCC3)CCCC2)no1	5	34	26*	7	18	1
CCOc1ccccc1C=NNC(=O)C(=O)NN=Cc1ccccc1OCC	.	.	4	-5	.	0
CC1=NN(c2ccc(C)c(C)c2)C(=O)C1C(c1cccc(O)c1)C1C(=O)N(c2ccc(C)c(C)c2)N=C1C (centres undefined)	14	87*	9	-2	37	9
COc1ccc2[nH]c(=O)c(CNc3cc(C)ccc3C)cc2c1	10	-4	3	-1	10	2
O=C(CN1C2CCCC1CC(NC(=O)c1ccco1)C2)Nc1ccccc1 (centres undefined)	3	2	6	4	-6	0
CCOC(=O)c1ccc(NC(=S)N2CCCC(C(=O)N3CCCC3)C2)cc1 (centres undefined)	32*	-2	0	-1	0	1
